Assay results as given in ChEMBL document CHEMBL4196009, “Novel vitexin-inspired scaffold against leukemia” (Eur J Med Chem, 2018).

Columns and labels:
[1] = test system: BJ; assay: Antiproliferative activity against human BJ cells after 72 hrs by CelTiter-Glo assay; type: cell-based
[2] = test system: THLE-2; assay: Antiproliferative activity against human THLE2 cells after 72 hrs by CelTiter-Glo assay; type: cell-based; conditions: THLE-2, 72 h
[3] = test system: SUP-B15; assay: Antiproliferative activity against human SUP-B15 cells after 72 hrs by CelTiter-Glo assay; type: functional, cell-based; conditions: SUP-B15, 72 h
[4] = test system: MDA-MB-231; assay: Cell cycle arrest in human MDA-MB-231 cells assessed as accumulation at G2/M phase at 20 uM after 24 hrs by propidium iodide staining-based flow cytometry (reference value: 9.38%); type: functional
[5] = test system: HepG2; assay: Antiproliferative activity against human HepG2 cells after 72 hrs by CelTiter-Glo assay; type: functional, cell-based; conditions: HepG2, 72 h
[6] = test system: KOPN-8; assay: Antiproliferative activity against human KOPN8 cells after 72 hrs by CelTiter-Glo assay; type: functional, cell-based; conditions: KOPN-8, 72 h
[7] = test system: MDA-MB-231; assay: Cell cycle arrest in human MDA-MB-231 cells assessed as accumulation at G0/G1 phase at 20 uM after 24 hrs by propidium iodide staining-based flow cytometry (reference value: 70.47%); type: functional
[8] = test system: MDA-MB-231; assay: Cell cycle arrest in human MDA-MB-231 cells assessed as accumulation at S phase at 20 uM after 24 hrs by propidium iodide staining-based flow cytometry (reference value: 20.15%); type: functional
[9] = test system: SEM cells; assay: Antiproliferative activity against human SEM cells after 72 hrs by CelTiter-Glo assay; type: functional, cell-based
[10] = test system: UoC-B1; assay: Antiproliferative activity against human UOCB1 cells after 72 hrs by CelTiter-Glo assay; type: functional, cell-based; conditions: UoC-B1, 72 h
[11] = test system: KOPN-8; assay: Induction of apoptosis in human KOPN8 cells assessed as early apoptotic cells at 10 uM after 24 hrs by Annexin V-FITC/propidium iodide staining-based flow cytometry (reference value: 0.1%); type: functional
Summary of the method: (§1)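 KOPN-8 cells treated 24 h alongside a DMSO vehicle and a staurosporine (2.0 µM) positive control. Apoptosis was scored by FITC Annexin V / propidium iodide flow cytometry with quadrant gating (early, late apoptotic). DNA content was measured by PI staining to give the percentage of cells in G0/G1, S and G2/M. Groups were compared by t-test; error bars are SD.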

[12] = test system: KOPN-8; assay: Cell cycle arrest in human KOPN8 cells assessed as accumulation at G2/M phase at 10 uM after 24 hrs by propidium iodide staining-based flow cytometry (reference value: 9.67%); type: functional; summary of the method: as §1
[13] = test system: KOPN-8; assay: Cell cycle arrest in human KOPN8 cells assessed as accumulation at S phase at 10 uM after 24 hrs by propidium iodide staining-based flow cytometry (reference value: 66.56%); type: functional; summary of the method: as §1
[14] = test system: SUP-B15; assay: Induction of apoptosis in human SUP-B15 cells assessed as necrotic cells at 10 uM after 24 hrs by Annexin V-FITC/propidium iodide staining-based flow cytometry (reference value: 9.2%); type: functional
[15] = test system: SUP-B15; assay: Induction of apoptosis in human SUP-B15 cells assessed as early apoptotic cells at 10 uM after 24 hrs by Annexin V-FITC/propidium iodide staining-based flow cytometry (reference value: 0.1%); type: functional
[16] = test system: KOPN-8; assay: Induction of apoptosis in human KOPN8 cells assessed as necrotic cells at 10 uM after 24 hrs by Annexin V-FITC/propidium iodide staining-based flow cytometry (reference value: 0.2%); type: functional
Summary of the method: (§2)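 KOPN-8 cells were treated for 24 h, with a DMSO vehicle control and a staurosporine positive control. Cells were stained with FITC-Annexin V and propidium iodide and analysed by flow cytometry. Quadrant gating separated viable, early apoptotic, late apoptotic (Q2) and necrotic populations.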

[17] = test system: SUP-B15; assay: Induction of apoptosis in human SUP-B15 cells assessed as viable cells at 10 uM after 24 hrs by Annexin V-FITC/propidium iodide staining-based flow cytometry (reference value: 82.8%); type: functional; conditions: SUP-B15, 24 h, read-out: Activity
[18] = test system: SUP-B15; assay: Induction of apoptosis in human SUP-B15 cells assessed as late apoptotic cells at 10 uM after 24 hrs by Annexin V-FITC/propidium iodide staining-based flow cytometry (reference value: 2.2%); type: functional
[19] = test system: KOPN-8; assay: Induction of apoptosis in human KOPN8 cells assessed as viable cells at 10 uM after 24 hrs by Annexin V-FITC/propidium iodide staining-based flow cytometry (reference value: 85.2%); type: functional; conditions: KOPN-8, 24 h, read-out: Activity; summary of the method: as §2
[20] = test system: KOPN-8; assay: Induction of apoptosis in human KOPN8 cells assessed as late apoptotic cells at 10 uM after 24 hrs by Annexin V-FITC/propidium iodide staining-based flow cytometry (reference value: 9.5%); type: functional; summary of the method: as §2
[21] = test system: KOPN-8; assay: Cell cycle arrest in human KOPN8 cells assessed as accumulation at G0/G1 phase at 10 uM after 24 hrs by propidium iodide staining-based flow cytometry (reference value: 24.77%); type: functional; summary of the method: as §1

SMILES	EC50 [5] [µM]	EC50 [1] [µM]	EC50 [3] [µM]	EC50 [6] [µM]	EC50 [9] [µM]	EC50 [10] [µM]	other results
COc1ccc(-c2c(Br)c(=O)c3c(OC)cc(OC)cc3n2S(=O)(=O)c2ccc(OC)cc2)cc1	> 20	49.7	2.92	2.58	1.9		EC50 [2]: 69 µM; Activity [4]: 11.79%; Activity [7]: 70.02%; Activity [8]: 18.2%
O=c1cc(-c2ccc(O)cc2)oc2c([C@@H]3O[C@H](CO)[C@@H](O)[C@H](O)[C@H]3O)c(O)cc(O)c12 [VITEXIN]	> 43.3	> 86.2	50.7	> 43.3	> 43.3	> 43.3	EC50 [2]: 200 µM
COc1cc(OC)c2c(=O)cc(C(=O)N3CCN(C(=O)OC(C)(C)C)CC3)[nH]c2c1	11.3	13.8	3.98	6.73	47		Activity [11]: 0.2%; Activity [12]: 8.86%; Activity [13]: 61.36%; Activity [14]: 11.3%; EC50 [2]: 299 µM; Activity [15]: 0%; Activity [16]: 0.5%; viability at 10 µM [17]: 77.7%; Activity [18]: 3.2%; viability at 10 µM [19]: 63.7%; Activity [20]: 24.9%; Activity [21]: 29.78%
COc1cc(OC)c2c(=O)cc(C(=O)Nc3ccc(Oc4ccc([N+](=O)[O-])cc4)cc3)[nH]c2c1	> 23	> 23	4.3	20.5	0.48		EC50 [2]: 90 µM
COC(=O)c1cc(=O)c2c(OC)cc(OC)cc2n1S(=O)(=O)c1ccc(C)cc1	> 20	139	9.7	6	5.8		EC50 [2]: 149 µM
COc1ccc(-c2cc(=O)c3c(OC)cc(OC)cc3[nH]2)cc1	> 31.2	> 62.1	> 62.1	> 31.2	> 31.2	> 31.2	
COc1cc(OC)c2c(=O)cc(C(=O)Nc3ccc4oc(-c5ccc(F)cc5)nc4c3)[nH]c2c1	> 36.8	> 36.8	> 36.8	> 36.8	> 36.8	> 36.8	
COc1cc(OC)c2c(=O)cc(C(=O)Nc3ccc(Oc4ccc(F)cc4)cc3)[nH]c2c1	> 50	> 50	> 50	> 50	> 50	> 50	
COc1cc(OC)c2c(=O)cc(C(=O)Nc3ccc(-n4cccc4)cc3)[nH]c2c1	> 77	> 77	> 77	> 77	> 77	51.8	
O=c1c(-c2ccc(O)cc2)coc2cc(O)cc(O)c12 [GENISTEIN]	67.7	> 86.2	> 86.2	> 86.2	59.3	35.7	

The next lines start with results.

EC50 [5] [µM]	SMILES	EC50 [1] [µM]	EC50 [3] [µM]	EC50 [6] [µM]	EC50 [9] [µM]	EC50 [10] [µM]	other results
> 6.35	COC(=O)c1cc(=O)c2cc(NC(=O)Nc3ccc(Cl)c(C(F)(F)F)c3)ccc2[nH]1	> 12.6	> 12.6	> 6.35	> 6.35	> 6.35	Activity [11]: 0.1%; Activity [12]: 11.11%; Activity [13]: 48.5%; Activity [14]: 16.4%; Activity [15]: 0.1%; Activity [16]: 0.3%; viability at 10 µM [17]: 65.5%; Activity [18]: 9.3%; viability at 10 µM [19]: 80.7%; Activity [20]: 12.3%; Activity [21]: 40.39%
> 16.4	COc1cc(OC)c2c(=O)cc(C(=O)Nc3cccc(-n4ccnc4)c3)[nH]c2c1	> 16.4	> 16.4	> 16.4	> 16.4	> 16.4	
> 41.6	COC(=O)c1cc(=O)c2cc([N+](=O)[O-])ccc2[nH]1	> 82.8	76.5	> 41.6	> 41.6	> 41.6	
> 43.3	COC(=O)c1cc(=O)c2cc(NC(=O)Nc3cc(OC)c(OC)c(OC)c3)ccc2[nH]1	> 86.2	> 86.2	> 43.3	> 43.3	> 43.3	
> 33.8	COC(=O)c1cc(=O)c2cc(N)ccc2[nH]1	> 67.2	> 67.2	> 33.8	> 33.8	> 33.8	
> 24.1	COC(=O)c1cc(=O)c2cc(NC(=O)Nc3ccc4c(c3)CCC4)ccc2[nH]1	> 24.1	> 24.1	> 24.1	> 24.1	> 24.1	
> 11.5	C=C(C)c1cccc(C(C)(C)NC(=O)Nc2ccc3[nH]c(C(=O)OC)cc(=O)c3c2)c1	> 23	> 23	> 11.5	> 11.5	> 11.5	
> 12.1	COC(=O)c1cc(=O)c2cc(NC(=O)NC3c4ccccc4-c4ccccc43)ccc2[nH]1	> 24.1	> 24.1	> 12.1	> 12.1	> 12.1	
> 25.3	COC(=O)c1cc(=O)c2cc(NC(=O)N[C@@H](C)c3cccc(OC)c3)ccc2[nH]1	> 25.3	> 25.3	> 25.3	> 25.3	> 25.3	
> 6.35	COC(=O)c1cc(=O)c2cc(NC(=O)Nc3ccc(Cl)c(Cl)c3)ccc2[nH]1	> 12.6	5.52	> 6.35	> 6.35	> 6.35	
> 16.2	COC(=O)c1cc(=O)c2cc(NC(=O)NC34CC5CC(CC(C5)C3)C4)ccc2[nH]1	> 32.2	9.1	> 16.2	> 16.2	> 16.2	
